What was measured:
[1] = test system: L1210; test: Antitumor activity expressed as life span was determined against inoculated L1210 leukemia cells (1*10e5) in mice by 11.3 mg/kg dosage of compound (qd (x 3), for days 1, 4, 7,10,13,16); assay type: functional, Mus musculus
In short: (§1)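 Female mice (~18 g, housed six per cage) received L1210 cells intraperitoneally on day 0. Drug was made fresh and injected at 0.01 mL/g; the stated dose is per injection. Controls received the same volume of 0.154 M NaCl. Survival was followed, with deaths assigned to tumour by necropsy or to drug toxicity by set criteria. Life span is given as mean ± SD.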

[2] = test system: L1210; test: Antitumor activity expressed as life span was determined against inoculated L1210 leukemia cells (1*10e5) in mice by 5.6 mg/kg dosage of compound (qd (x 3), for days 1, 4, 7); assay type: functional, Mus musculus; in short: as §1
[3] = test system: L1210; test: Antitumor activity expressed as life span was determined against inoculated L1210 leukemia cells (1*10e6) in mice by 11.3 mg/kg dosage of compound (qd (x 3), for days 1, 4, 7); assay type: functional, Mus musculus; in short: as §1
[4] = test system: L1210; test: Antitumor activity expressed as life span was determined against inoculated L1210 leukemia cells (1*10e6) in mice by 11.3 mg/kg dosage of compound (qd (x 3), for days 1, 4, 7,10,13,16); assay type: functional, Mus musculus; in short: as §1
[5] = test system: L1210; test: Antitumor activity expressed percentage increase in life span was determined against inoculated L1210 leukemia cells (1*10e5) in mice by 45 mg/kg dosage of compound (qd (x 3), for days 1,5,9); assay type: functional; conditions: Mus musculus
In short: (§2)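 L1210 cells were given intraperitoneally to female mice (~18 g). Freshly prepared drug was injected at 0.01 mL/g, dose per injection, and saline-injected controls were run. The end point was duration of survival. ILS was calculated as percent increase in mean life span over controls. Mice surviving 60 days or more counted as long-term survivors, scored as 60 days.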

[6] = test system: L1210; test: Antitumor activity expressed percentage increase in life span was determined against inoculated L1210 leukemia cells (1*10e5) in mice by 5.6 mg/kg dosage of compound (qd (x 3), for days 1, 4, 7); assay type: functional; conditions: Mus musculus; in short: as §2
[7] = test system: L1210; test: Antitumor activity expressed percentage increase in life span was determined against inoculated L1210 leukemia cells (1*10e6) in mice by 11.3 mg/kg dosage of compound (qd (x 3), for days 1, 4, 7); assay type: functional; conditions: Mus musculus; in short: as §2
[8] = test system: L1210; test: Antitumor activity expressed as life span was determined against inoculated L1210 leukemia cells (1*10e6) in mice by 22.5 mg/kg dosage of compound (qd (x 3), for days 1, 4, 7,10,13,16); assay type: functional, Mus musculus; in short: as §1
[9] = test system: L1210; test: Antitumor activity expressed percentage increase in life span was determined against inoculated L1210 leukemia cells (1*10e5) in mice by 22.5 mg/kg dosage of compound (qd (x 3), for days 1, 4, 7); assay type: functional; conditions: Mus musculus; in short: as §2
[10] = test system: L1210; test: Antitumor activity expressed percentage increase in life span was determined against inoculated L1210 leukemia cells (1*10e5) in mice by 45 mg/kg dosage of compound (qd (x 3), for days 1, 4, 7); assay type: functional; conditions: Mus musculus; in short: as §2
[11] = test system: L1210; test: Antitumor activity expressed percentage increase in life span was determined against inoculated L1210 leukemia cells (1*10e6) in mice by 180 mg/kg dosage of compound (qd (x 3), for days 1, 4, 7); assay type: functional; conditions: Mus musculus; in short: as §2
[12] = test system: M5076; test: Antitumor activity was evaluated by measuring mean life span in tumor (M5076) inoculated mice at 5.6 mg/kg (qd3hx8),days 1-34; assay type: functional, Mus musculus
In short: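 Female mice of about 18 g received subcutaneous M5076 implants matching those used for serial passage. Drug was freshly prepared and injected at 0.01 mL/g every 3 h (×8) on every 3rd day from day 1 to day 34, with the dose stated per injection. Controls received 0.154 M NaCl. Groups held 18 mice (11 in one group). Mean life span was reported as mean ± SD, and tumor volume was also assessed.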

[13] = test system: L1210; test: Antitumor activity expressed percentage increase in life span was determined against inoculated L1210 leukemia cells (1*10e6) in mice by 50 mg/kg dosage of compound (qd (x 3), for days 1- 7); assay type: functional; conditions: Mus musculus
In short: (§3)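 Female mice of about 18 g (BDF1, DBA/2 or C57Bl/6 stocks used) were inoculated intraperitoneally with 1 × 10^6 L1210 cells. Freshly prepared drug was given once daily from about 24 h after inoculation at 0.01 mL/g, with the dose stated per injection. Controls received 0.154 M NaCl, and groups held 6 mice. %ILS was taken from mean survival, with mice alive at 60 days or more counted as 60 days.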

[14] = test system: L1210; test: Antitumor activity expressed percentage increase in life span was determined against inoculated L1210 leukemia cells (1*10e6) in mice by 90 mg/kg dosage of compound (qd (x 3), for days 1- 7); assay type: functional; conditions: Mus musculus; in short: as §3
[15] = test system: L1210; test: Antitumor activity expressed as life span was determined against inoculated L1210 leukemia cells (1*10e6) in mice by 5.6 mg/kg dosage of compound (qd (x 3), for days 1, 4, 7,10,13,16); assay type: functional, Mus musculus; in short: as §1
[16] = test system: L1210; test: Antitumor activity expressed as life span was determined against inoculated L1210 leukemia cells (1*10e6) in mice by 50 mg/kg dosage of compound (qd (x 3), for days 1- 7); assay type: functional, Mus musculus; in short: as §1
[17] = test system: B16 melanoma (mouse); test: Antitumor activity was evaluated by measuring mean life span in tumor (B16 melanoma) inoculated mice at 11.3 mg/kg (qd3hx8),days 1,4,7,10
[18] = test system: B16 melanoma (mouse); test: Antitumor activity was evaluated by measuring mean life span in tumor (B16 melanoma) inoculated mice at 22.5 mg/kg (qd3hx8),days 1,4,7,10,13,16

Which Life span [1] does the source give for `Nc1nc(Br)nc2c1ncn2[C@H]1C[C@H](O)[C@@H](CO)O1` here?
The Life span was 18.67 days.

And the Life span [2]?
Its Life span is 11.75 days.

And the Life span [3]?
Its Life span is 12.92 days.

What about the Life span [4] of the same compound?
Its Life span is 13.17 days.

And the ILS at 45 mg/kg [5]?
Its ILS at 45 mg/kg is 387%.

What about the ILS at 5.6 mg/kg [6] of the same compound?
The ILS at 5.6 mg/kg was 60%.

And the ILS at 11.3 mg/kg [7]?
Its ILS at 11.3 mg/kg is 104%.

And the Life span [8]?
Its Life span is 16.08 days.

What about the ILS at 22.5 mg/kg [9] of the same compound?
The ILS at 22.5 mg/kg was 224%.

What about the ILS at 45 mg/kg [10] of the same compound?
Its ILS at 45 mg/kg is 417%.

What about the ILS at 180 mg/kg [11] of the same compound?
Its ILS at 180 mg/kg is 0%.

And the Life span [12]?
The Life span was 34.44 days.

What about the ILS at 50 mg/kg [13] of the same compound?
Its ILS at 50 mg/kg is 42%.

And the ILS at 90 mg/kg [14]?
Its ILS at 90 mg/kg is 0%.

What about the Life span [15] of the same compound?
Its Life span is 10.5 days.

What about the Life span [16] of the same compound?
The Life span was 9 days.

What about the Life span [17] of the same compound?
The Life span was 23.11 days.

And the Life span [18]?
Its Life span is 19.22 days.
